Experimental data reported in PubChem BioAssay AID504837 (Johns Hopkins Ion Channel Center, 2011).
“And” between values parts separate entries of the source, which are not always exact repeats. Identical values can stand only once. The source made the active and inactive calls.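 The calls were made as follows: active = lowers KCNQ2 potassium channel current at one or more tested doses and a dose response curve can be fitted; inactive = no current drop at any dose, or no curve.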

Biological target: Potassium voltage-gated channel subfamily KQT member 2 (Rattus norvegicus) (UniProt O88943)
Assay: blockers of rat KCNQ2 potassium current – automated electrophysiology, CHO cells, orthogonal assay for KCNQ2 inhibitor project, SAR follow-up (AID 504837)
Settings: automated patch clamp current; for current change, negative = inhibition: at 30 µM (top of the series)
How it was run: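 Material: KCNQ2-expressing CHO cells / Doses: concentration series of test compound, several concentrations / Technique: automated amphotericin-perforated patch clamp recording / Replication: quadruplicate per concentration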

Sequence of Potassium voltage-gated channel subfamily KQT member 2 (Rattus norvegicus) (O88943 whole entry, looked up): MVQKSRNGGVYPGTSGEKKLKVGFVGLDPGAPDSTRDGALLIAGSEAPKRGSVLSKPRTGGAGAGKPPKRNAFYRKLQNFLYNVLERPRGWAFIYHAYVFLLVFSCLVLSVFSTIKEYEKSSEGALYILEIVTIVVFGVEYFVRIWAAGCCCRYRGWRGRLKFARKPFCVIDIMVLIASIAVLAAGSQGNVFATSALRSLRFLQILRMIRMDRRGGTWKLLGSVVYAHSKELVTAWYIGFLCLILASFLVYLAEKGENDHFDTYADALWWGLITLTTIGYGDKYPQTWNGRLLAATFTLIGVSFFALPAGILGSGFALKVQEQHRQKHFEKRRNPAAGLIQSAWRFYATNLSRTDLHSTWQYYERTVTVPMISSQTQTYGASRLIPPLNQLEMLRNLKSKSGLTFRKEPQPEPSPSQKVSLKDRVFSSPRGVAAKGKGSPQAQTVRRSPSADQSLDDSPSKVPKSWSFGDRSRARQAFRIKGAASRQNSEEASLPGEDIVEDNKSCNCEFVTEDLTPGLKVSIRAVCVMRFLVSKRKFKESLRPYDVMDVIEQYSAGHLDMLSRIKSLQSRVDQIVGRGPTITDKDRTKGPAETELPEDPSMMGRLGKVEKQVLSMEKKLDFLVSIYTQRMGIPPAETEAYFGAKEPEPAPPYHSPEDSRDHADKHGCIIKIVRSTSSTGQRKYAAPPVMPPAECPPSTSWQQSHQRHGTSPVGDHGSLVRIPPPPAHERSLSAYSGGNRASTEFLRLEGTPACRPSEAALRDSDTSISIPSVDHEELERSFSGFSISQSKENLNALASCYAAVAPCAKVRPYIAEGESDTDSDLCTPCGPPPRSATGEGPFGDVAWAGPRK

Row | SMILES | current change, negative = inhibition | IC50
1 | CC1(C(=O)NCC(c2cccs2)N2CCOCC2)CC1(Cl)Cl (configuration not stated) |  | 9510 nM
2 | O=C(CC1CCCCC1)NCC(c1cccs1)N1CCOCC1 (configuration not stated) |  | 1730 nM
3 | CC(C)(C)C1CCC(C(=O)NCC(c2cccs2)N2CCOCC2)CC1 (configuration not stated) | inactive | 
4 | O=C(NC[C@H](c1cccs1)N1CCOCC1)C12CC3CC(CC(C3)C1)C2 |  | 8480 nM
5 | COc1ccccc1C(=O)NCC(c1cccs1)N1CCOCC1 (configuration not stated) | inactive | 
6 | O=C(NC[C@@H](c1cccs1)N1CCOCC1)C12CC3CC(CC(C3)C1)C2 |  | 140 nM
7 | Cc1ccc(OCC(=O)NCC(c2cccs2)N2CCOCC2)cc1 (configuration not stated) | inactive | 
8 | CC(C)(C)c1ccc(OCCC(=O)NCC(c2cccs2)N2CCOCC2)cc1 (configuration not stated) | inactive | 
9 | O=C(NCC(c1cccs1)N1CCOCC1)C1COc2ccc(Cl)cc2C1 (configuration not stated) |  | 3200 nM
10 | O=C(NCC(c1cccs1)N1CCOCC1)C12CC3CC(CC(C3)C1)C2 (configuration not stated) |  | 910 nM and 440 nM
11 | O=C(NCC(c1cccs1)N1CCOCC1)C1CCCCC1 (configuration not stated) |  | 2930 nM
12 | Cc1ccc(C(CNC(=O)C2CCC2)N2CCOCC2)o1 (configuration not stated) | inactive | 
13 | CN1CCN(C(CNC(=O)CC(C)(C)C)c2cccs2)CC1 (configuration not stated) | inactive | 
14 | Cc1ccc(OCCC(=O)NCC(c2cccs2)N2CCOCC2)cc1 (configuration not stated) | inactive | 8980 nM
15 | CN1CCN(C(CNC(=O)C23CC4CC(CC(C4)C2)C3)c2cccs2)CC1 (configuration not stated) | inactive | 
16 | CC1Oc2ccccc2OC1C(=O)NCC(c1cccs1)N1CCOCC1 (configuration not stated) |  | 8360 nM

More lines, now with the values ahead:

Row | current change, negative = inhibition | IC50 | SMILES
17 | inactive |  | CC(C)(C)C(=O)NCC(c1cccs1)N1CCOCC1 (configuration not stated)
18 | inactive |  | O=C(NCC(c1ccco1)N1CCOCC1)C1CCCCC1 (configuration not stated)
19 | inactive |  | CCC(CC)C(=O)NCC(c1ccco1)N1CCOCC1 (configuration not stated)
20 | inactive |  | Cc1ccc(C(CNC(=O)C2(C)CC2(Cl)Cl)N2CCOCC2)o1 (configuration not stated)
21 | inactive |  | CCCCC1CCC(C(=O)NCC(c2ccco2)N2CCOCC2)CC1 (configuration not stated)
22 | inactive |  | CCCCC1CCC(C(=O)NC[C@@H](c2ccco2)N2CCOCC2)CC1 (some centres not stated)
23 | inactive |  | O=C(NCC(c1ccco1)N1CCOCC1)C1CC1 (configuration not stated)
24 | inactive |  | CC(C)C(=O)NCC(c1cccs1)N1CCOCC1 (configuration not stated)
25 |  | 1200 nM | O=C(NCC(c1ccco1)N1CCOCC1)C(c1ccccc1)c1ccccc1 (configuration not stated)
26 | inactive |  | CC(C)CC(=O)NCC(c1cccs1)N1CCOCC1 (configuration not stated)
